Screens (PubChem)
Hits are enriched below; roughly 3.3% of the tested compounds scored in any of these assays.
HGIII-sPLA2 inh – Inhibits HGIII-sPLA2 liposome hydrolysis, primary screen; Q9NZ20; QFRET BODIPY PC-A2 liposome hydrolysis, fluorescence; inhibition, % at 12.2 µM; hit rate 0.56% among 370,000; AID 743126;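 active = inhibition above mean plus 3 SD of compounds lying within the high and low control bounds, cut at about 19% in these data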;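 note: 0% = median of test compound wells and 100% = no enzyme DMSO wells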
Arrestin-AP2 inh – human beta-arrestin and AP2 interaction inhibition; FITC-arrestin peptide / GST-AP2 beads, flow cytometry; AP2 beta2 appendage carries R879A mutation; inhibition, % at 10 µM; hit rate 0.31% among 340,000;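 active = inhibition above a set limit, near 3 SD of compounds lacking own fluorescence, cut at about 54% in these data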;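 note: plate controls were DMSO wells for no effect and 5 µM unlabelled arrestin peptide for full effect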
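System: GST-AP2 R879A bound to glutathione beads, E. coli-expressed. Also added: 50 nM FITC-arrestin peptide. Schedule: compound with beads 12 min RT, then probe 1 h RT. Signal: bead flow cytometry, FITC channel. Read-out basis: percent response.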
Lipid droplet – modulators of hepatic lipid droplet formation | AML12 mouse hepatocytes, oleate lipid droplets, BODIPY imaging | inhibition, % at 6.5 µM | hit rate 0.4% among 240,000 | AID 1656;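 active = lipid droplet intensity inhibited by at least 50%, with more than 500 cells counted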
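Test system: AML12 mouse liver cells; schedule: overnight exposure; technique: high-content imaging of BODIPY-stained droplets and DAPI nuclei; read-out: % inhibition of corrected integrated BODIPY droplet signal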
CendR NRP1 mod – alters CendR peptide binding to human NRP-1; O14786; FAM-RPARPAR peptide binding to NRP-1, fluorescence polarization; inhibition, % at 25 µM; hit rate 0.85% among 360,000; AID 602438;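 active = inhibition or corrected inhibition above about 18%, plus a signal ratio from 0.5 to 1.5, limit read from the data, passing the limit was not always enough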
M18AAP inhibitor – PfM18AAP enzyme inhibition. recombinant PfM18AAP, H-Glu-NHMec fluorogenic cleavage. hit rate 1.2% among 290,000. inhibition, % at 7.35 µM;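 active = inhibition above the campaign mean inhibition over all tested compounds plus 3 SD, cut at about 28% in these data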;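 note: 0% = plate median of test compound wells and 100% = 2 mM ZnCl2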
HTR2A ag – mouse HTR2A agonism via beta-arrestin recruitment. CHO-K1 mHTR2A beta-arrestin complementation, luminescence; percent of 30 µM serotonin response. activation, % at 7.6 µM. hit rate 0.66% among 360,000. AID 624169;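 active = activation above a run cutoff, the mean activation of all tested compounds plus 3 SD, cut at about 14% in these data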;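 note: 0% = plate median of compound wells and 100% = 30 µM serotonin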
Target sequence (P35363 whole entry, looked up): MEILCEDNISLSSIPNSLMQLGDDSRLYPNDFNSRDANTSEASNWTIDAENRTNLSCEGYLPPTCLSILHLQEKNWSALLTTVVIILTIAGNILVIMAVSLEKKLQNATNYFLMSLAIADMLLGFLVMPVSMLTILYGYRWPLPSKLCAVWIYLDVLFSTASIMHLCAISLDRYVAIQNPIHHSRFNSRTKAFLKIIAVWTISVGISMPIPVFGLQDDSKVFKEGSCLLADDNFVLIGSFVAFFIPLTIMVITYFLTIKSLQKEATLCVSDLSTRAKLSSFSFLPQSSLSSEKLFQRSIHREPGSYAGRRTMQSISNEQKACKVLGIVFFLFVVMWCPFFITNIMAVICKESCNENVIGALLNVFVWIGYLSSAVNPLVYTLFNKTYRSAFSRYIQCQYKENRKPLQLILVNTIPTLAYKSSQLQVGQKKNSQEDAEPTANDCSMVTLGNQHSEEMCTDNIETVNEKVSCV
Starred values were filed as active, the others as inactive; . = not tested or not shown.

SMILES	HGIII-sPLA2 inh	Arrestin-AP2 inh	Lipid droplet	CendR NRP1 mod	M18AAP inhibitor	HTR2A ag
CCCCCCCCN1C(=O)N2Cc3ccccc3C2CS1(=O)=O (stereo not drawn)	0	.	.	.	.	.
Cc1n[nH]c(C)c1S(=O)(=O)NCCc1cccc(F)c1	6	.	.	.	.	.
Cc1cc(/C=C(\C#N)C(=O)OCC#N)c(C)n1CC(C)C	-2	26	-7	33*	-5	3
CCC(C)(C)n1nnnc1C(c1cc2ccc(C)cc2[nH]c1=O)N(Cc1cccnc1)Cc1ccco1 (stereo not drawn)	-15	4	62*	-5	22	-3
CCOc1ccccc1-c1cc(C(=O)N/N=C/c2ccc3c(c2)OCO3)c2ccccc2n1	-1	-4	-20	-4	-10	3
CNC(=S)NNC(=O)c1sc2cc(C(F)(F)F)cnc2c1-c1ccccn1	14	-5	-2	23*	18	-2
Cc1cc(C)cc(N(CCC(=O)O)S(=O)(=O)c2ccc3ccccc3c2)c1	-2	.	-2	42*	-17	4
CC(C)Cn1c(N)c(C(=O)COC(=O)c2cc3ccccc3cc2O)c(=O)n(C)c1=O	-8	0	.	-12	.	-4
C[C@H](CO)N1C[C@H](C)[C@@H](CN(C)Cc2ccncc2)Oc2ccc(NC(=O)Cn3cnnn3)cc2C1=O	-3	9	.	0	.	6
O=C(NNc1cccc(Cl)c1)c1cccnc1Cl	-1	3	0	3	13	-3
CC(C)(C)C1=Nn2c(nnc2-c2ccc(C(C)(C)C)cc2)SC1	-6	.	.	.	.	.
CCOC(=O)/C(C#N)=C1\CCCN1CC(N)=S	-1	.	7	0	31*	-2
CCOC(=O)N1C2=NC(C(=O)OC)=C(C(=O)OC)[C@@H]3N(C)c4ccc(OC)cc4[C@]23C[C@H]1C(=O)OC	4	19	.	25*	.	3
O=C(NNC(=S)NC(=O)c1cccs1)c1ccc(O)cc1	9	-2	-8	6	24	-8
CCCCn1c(-c2cccs2)nc2oc3ccccc3c(=O)c2c1=O	-3	-10	-10	20*	7	1
O=C(Cn1sc2ccccc2c1=O)Nc1ccccc1	5	.	.	11	.	-5
COc1ccc(/C=N/NC(=O)c2cc(C34CC5CC(CC(C5)C3)C4)[nH]n2)cc1OC	3	8	7	22*	2	-3
O=c1/c(=C/c2ccc([N+](=O)[O-])cc2)sc2n1CCCN=2	4	-7	.	8	28*	0
COC(=O)c1sc2cc(=O)n(-c3cccc(C(F)(F)F)c3)nc2c1O	6	-5	.	6	31*	4
O=c1/c(=C/c2cn(-c3ccccc3)nc2-c2ccc(F)cc2)sc2nc3ccccc3n12	.	.	.	.	-10	.
COc1ccccc1OCC(=O)Nc1ccc2c(c1)OCO2	0	15	6	16	3	-3
O=C(OCC(O)C(O)C(O)C(SCc1ccccc1)SCc1ccccc1)c1ccccc1 (stereo not drawn)	-23	-9	.	14	.	4
COc1cccc(C(=O)NC2CCN(CC(=O)NCc3ccccc3OC)CC2)c1	5	13	.	34*	-5	1
CC1(OC(=O)CCc2ccccc2)C(=O)C=C2C=C3CCCN3C=C2C1=O (stereo not drawn)	-2	18	20	48*	.	2
O=C(NC1CCCCCC1)C1CCCN1S(=O)(=O)c1cccc2cccnc12 (stereo not drawn)	-1	-1	.	7	6	-8
Cn1c(=O)c2c(nc(CN3CCN(C(=O)c4ccco4)CC3)n2Cc2ccc(F)cc2)n(C)c1=O	2	6	4	28*	4	2
Cc1cccc2c(C(=O)Nn3cnnc3)cc(-c3ccccc3Cl)nc12	-7	-6	.	8	45*	4
CN1CCN(C2=C(Cl)C(=O)N(c3ccc(Cl)cc3)C2=O)CC1	.	30	.	-27	1	16*
COc1ccc(C)cc1NCc1cc(=O)oc2cc(-c3ccccc3)c(O)cc12	4	19	7	2	8	-7
